In ChEMBL document CHEMBL4831540, “Discovery of Aficamten (CK-274), a Next-Generation Cardiac Myosin Inhibitor for the Treatment of Hypertrophic Cardiomyopathy” (J Med Chem, 2021):
Values after ≈ are worked out from the molar mass of the structure shown.

Assays:
[1] = (§1) Inhibition of full-length myosin ATPase activity in bovine cardiac myofibrils; format: subcellular, Bos taurus, Heart
In short: (§2)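 Bovine cardiac myofibril ATPase assay run at a calcium level giving 75% of maximal activity.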

[2] = Metabolic stability in rat liver microsomes assessed as intrinsic clearance measured upto 90mins by HPLC/MS/MS analysis; format: ADME, Microsome; conditions: read-out: CLH
[3] = Metabolic stability in human liver microsomes assessed as intrinsic clearance measured upto 90mins by HPLC/MS/MS analysis; format: ADME, Microsome; conditions: read-out: CLH
[4] = Plasma protein binding in rat plasma assessed as unbound concentration at 5 uM incubated for 6 hrs by HPLC analysis; format: ADME, cell-free
[5] = Plasma protein binding in rat assessed as unbound fraction; format: ADME, cell-free
[6] = Plasma protein binding in human assessed as unbound fraction; format: ADME, cell-free
[7] = Solubility of the compound at pH 6.8 by shake flask method; format: physicochemical; conditions: buffer
In short: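 Shake-flask solubility at pH 6.8; solid form not characterized.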

Bos taurus = species on record: Bos taurus; test: as §1; format: subcellular; conditions: Heart, Myofibril; in short: as §2
[8] = Clearance in Sprague-Dawley rat at 1 mg/kg; format: ADME, organism-based; conditions: in vivo
In short: (§3)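 Rat PK with iv and po administration at 1 mg/kg. Clearance and half-life came from the iv arm, and bioavailability from the iv/po comparison.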

[9] = Half life in Sprague-Dawley rat at 1 mg/kg; format: ADME, organism-based; conditions: in vivo; in short: as §3
[10] = Bioavailability in Sprague-Dawley rat at 1 mg/kg, po or 1 mg/kg, iv; format: ADME, organism-based; conditions: in vivo; in short: as §3
[11] = Clearance in Sprague-Dawley rat at 1 mg/kg; conditions: in vivo
[12] = Unbound clearance in Sprague-Dawley rat at 0.5 mg/kg; format: ADME, organism-based; conditions: in vivo
In short: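 Rat in vivo clearance at a 0.5 mg/kg dose was divided by the rat plasma free fraction to give unbound clearance.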

SMILES | IC50 [1] [µM] | CLint scaled [2] [mL/min/kg] | CLint scaled [3] [mL/min/kg] | fraction unbound at 6 h, 5 µM [4] | other results
Cc1nc(-c2ccc3c(c2)CCC3NC(=O)c2ccccc2)no1 (racemic) | 1.9 | > 124 | 24 | 0.043 | –
CC(C)c1nc(-c2ccc3c(c2)CC[C@H]3NC(=O)c2cnn(C)c2)no1 | 4.1 | – | – | – | –
COCc1nc(-c2ccc3c(c2)CC[C@H]3NC(=O)c2cnn(C)c2)no1 | 6.8 | < 21 | < 11 | 0.082 | fraction unbound [5]: 0.082; fraction unbound [6]: 0.12; solubility thermodynamic [7]: 63 µM (≈ 22.3 µg/mL)
Cc1nc(-c2ccc3c(c2)CCC3NC(=O)c2nnn(C)n2)no1 (racemic) | 5.1 | < 21 | < 11 | 0.19 | –
CCc1nc(-c2ccc3c(c2)CCN3C(=O)CSc2ccccc2)no1 | > 39 | – | – | – | IC15 (Bos taurus): > 39 µM
CCc1nc(-c2ccc3c(c2)CC[C@H]3NC(=O)c2ccnc(C)c2)no1 | 1.2 | 23 | < 11 | 0.084 | fraction unbound [5]: 0.021; clearance [8]: 13 mL/min/kg; half-life [9]: 3.5 h; bioavailability [10]: 32%; clearance [11]: 13 mL/min/kg
CC(C)c1nc(-c2ccc3c(c2)CC[C@H]3NC(=O)c2nnn(C)n2)no1 | 1.9 | < 21 | < 11 | 0.17 | fraction unbound [5]: 0.089; clearance [8]: 16 mL/min/kg; half-life [9]: 4.6 h; bioavailability [10]: 52%; clearance [11]: 16 mL/min/kg
Cc1nc(-c2ccc3c(c2)CC[C@@H]3NC(=O)c2cnn(C)c2)no1 | > 39 | < 21 | < 11 | 0.15 | CL free [12]: 395 mL/min/kg
Cc1nc(-c2ccc3c(c2)CC[C@H]3NC(=O)c2cnn(C)c2)no1 | 4.4 | < 21 | < 11 | 0.065 | CL free [12]: 32.3 mL/min/kg; fraction unbound [5]: 0.065; fraction unbound [6]: 0.14; solubility thermodynamic [7]: 86 µM (≈ 27.8 µg/mL)
CCc1nc(-c2ccc3c(c2)CC[C@H]3NC(=O)c2cnc(C)o2)no1 | 1.7 | < 21 | < 11 | 0.18 | fraction unbound [5]: 0.046; clearance [8]: 21 mL/min/kg; half-life [9]: 4.1 h; bioavailability [10]: 13%; clearance [11]: 21 mL/min/kg
CCc1nc(-c2ccc3c(c2)CCN3CCc2ccccc2)no1 | > 39 | – | – | – | IC15 (Bos taurus): 3.4 µM
CCc1nc(-c2ccc3c(c2)CC[C@H]3NC(=O)c2ocnc2C)no1 | 0.8 | – | < 11 | 0.1 | fraction unbound [5]: 0.051; clearance [8]: 40 mL/min/kg; half-life [9]: 14.7 h; bioavailability [10]: 0%; clearance [11]: 40 mL/min/kg
Cc1cc(C(=O)NC2CCc3cc(-c4noc(C)n4)ccc32)on1 (racemic) | 8.1 | 48 | < 11 | 0.072 | –
CCc1nc(-c2ccc3c(c2)CC[C@H]3NC(=O)c2cc(C)ncn2)no1 | 1.8 | 24 | < 11 | 0.092 | fraction unbound [5]: 0.046; clearance [8]: 20 mL/min/kg; half-life [9]: 5.9 h; bioavailability [10]: 26%; clearance [11]: 20 mL/min/kg
Cn1cc(C(=O)N[C@@H]2CCc3cc(-c4noc(C5CCC5)n4)ccc32)cn1 | 3.2 | – | – | – | solubility thermodynamic [7]: 14 µM (≈ 5.09 µg/mL)
CCc1nc(-c2ccc3c(c2)CCN3C(=O)OCc2ccccc2)no1 | > 39 | – | – | – | IC15 (Bos taurus): 1.3 µM
CCc1nc(-c2ccc3c(c2)CCN3C(=O)c2ccccc2)no1 | > 39 | – | – | – | IC15 (Bos taurus): > 39 µM
Cc1cc(C(=O)N[C@@H]2CCc3cc(-c4noc(C(C)C)n4)ccc32)ccn1 | 2.7 | 23 | < 11 | 0.053 | clearance [8]: 14 mL/min/kg; half-life [9]: 4.6 h; bioavailability [10]: 79%; clearance [11]: 14 mL/min/kg

SMILES | IC50 [1] [µM] | CLint scaled [2] [mL/min/kg] | CLint scaled [3] [mL/min/kg] | fraction unbound at 6 h, 5 µM [4] | other results
CCc1nc(-c2ccc3c(c2)CCC3NC(=O)c2ccccc2)no1 (racemic) | 1 | > 124 | > 62 | 0.023 | –
CCc1nc(-c2ccc3c(c2)CCN3C(=O)Nc2ccccc2)no1 | > 39 | – | – | – | IC15 (Bos taurus): > 39 µM
Cc1cc(C(=O)N[C@@H]2CCc3cc(-c4noc(C5CC5)n4)ccc32)ccn1 | 1.9 | < 21 | < 11 | 0.049 | clearance [8]: 3 mL/min/kg; half-life [9]: 13.8 h; bioavailability [10]: 70%; clearance [11]: 3 mL/min/kg
CCc1nc(-c2ccc3c(c2)CCN3C(=O)COc2ccccc2)no1 | 2.7 | – | – | – | IC15 (Bos taurus): 0.9 µM
CCc1nc(-c2ccc3c(c2)CCN3C(=O)NCc2ccccc2)no1 | > 39 | – | – | – | IC15 (Bos taurus): > 39 µM
CCc1nc(-c2ccc3c(c2)CC[C@H]3NC(=O)c2ccnnc2)no1 | 1.2 | – | < 11 | 0.31 | clearance [8]: 44 mL/min/kg; half-life [9]: 6.6 h; bioavailability [10]: 16%; clearance [11]: 44 mL/min/kg
Cn1cc(C(=O)N[C@@H]2CCc3cc(-c4noc(CCO)n4)ccc32)cn1 | > 39 | – | – | – | –
Cc1cc(C(=O)NC2CCc3cc(-c4noc(C)n4)ccc32)ccn1 (racemic) | 7.1 | < 21 | < 11 | 0.097 | –
Cc1nc(-c2ccc3c(c2)CCC3NC(=O)c2cnc(C)n2C)no1 (racemic) | 7.6 | < 21 | < 11 | 0.089 | –
CCc1nc(-c2ccc3c(c2)CC[C@H]3NC(=O)c2cn[nH]c2)no1 | 1.1 | 66 | < 11 | 0.2 | fraction unbound [5]: 0.2; clearance [8]: 63 mL/min/kg; half-life [9]: 1.4 h; bioavailability [10]: 10%; clearance [11]: 63 mL/min/kg
CCc1nc(-c2ccc3c(c2)CCN3C(=O)Cc2ccccc2)no1 | 19.1 | – | – | – | IC15 (Bos taurus): 3.5 µM
Cn1cc(C(=O)N[C@@H]2CCc3cc(-c4noc(C5CC5)n4)ccc32)cn1 | 2.7 | – | – | – | fraction unbound [5]: 0.042; fraction unbound [6]: 0.056; solubility thermodynamic [7]: 33 µM (≈ 11.5 µg/mL)
COCCc1nc(-c2ccc3c(c2)CC[C@H]3NC(=O)c2cnn(C)c2)no1 | > 39 | – | – | – | –
Cc1nc(-c2ccc3c(c2)CCC3NC(=O)c2oncc2C)no1 (racemic) | 2.5 | 46 | < 11 | 0.064 | –
Cn1cc(C(=O)N[C@@H]2CCc3cc(-c4ncon4)ccc32)cn1 | > 39 | – | – | – | –
CCc1nc(-c2ccc3c(c2)CCN3C(=O)CCc2ccccc2)no1 | > 39 | – | – | – | IC15 (Bos taurus): > 39 µM
Cn1cc(C(=O)N[C@@H]2CCc3cc(-c4noc(C(F)F)n4)ccc32)cn1 | 2.4 | < 21 | < 11 | 0.024 | fraction unbound [5]: 0.024; fraction unbound [6]: 0.057; solubility thermodynamic [7]: 37 µM (≈ 13.3 µg/mL)
